Screening results as filed in PubChem BioAssay.
M18AAP inhibitor: PfM18AAP enzyme inhibition; 290,000 compounds, 1.2% hits; recombinant PfM18AAP, H-Glu-NHMec fluorogenic cleavage; inhibition, % at 7.35 µM;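 active = inhibition above the campaign mean inhibition over all tested compounds plus 3 SD, cut at about 28% in these data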
Fh CTSL1 inh: cathepsin L1 inhibition, PFM18AAP counter-screen | 300,000 compounds, 0.49% hits | inhibition, % at 5.96 µM | recombinant F. hepatica cathepsin L1, Z-Leu-Arg-MCA fluorescence;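 active = inhibition above the mean of all tested compounds plus 3 SD, set per screening campaign, cut at about 17% in these data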
VIM-2 inhibitor: inhibitors of Pseudomonas aeruginosa VIM-2 metallo-beta-lactamase; purified VIM-2, nitrocefin hydrolysis, epi-absorbance fluorescence; inhibition, % at 5.6 µM; 290,000 compounds, 0.89% hits;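 active = inhibition above the mean of all tested compounds plus 3 SD, cutoff set per screening run, cut at about 7.5% in these data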;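 note: red hydrolysis product quenches plate fluorescence so inhibitors raise well fluorescence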
IMP-1 inh-1: blocks Pseudomonas aeruginosa IMP-1 metallo-beta-lactamase. purified IMP-1, nitrocefin hydrolysis, epi-absorbance fluorescence. inhibition, % at 5.6 µM. 290,000 compounds, 0.45% hits. AID 1556;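 active = inhibition above the mean plus 3 SD of all compounds in the same screening run, cut at about 4.5% in these data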
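Assay system: purified IMP-1; Quantity: IMP-1 0.2 nM before substrate addition; Medium: HEPES buffer pH 7.1 with ZnSO4 and Brij 35; Incubation: 15 min enzyme–compound preincubation, then 25 min nitrocefin reaction, 25 °C; Signal: fluorescence quenching readout, ex 480/em 530 nm; Controls: DMSO with and without IMP-1; Repeats: singlicate testing.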
IMP-1 inh-2: blocks IMP-1 metallo-beta-lactamase in VIM-2 selectivity screen | shares compounds with VIM-2 inhibitor | purified IMP-1, nitrocefin hydrolysis, epi-absorbance fluorescence | inhibition, % at 5.6 µM | 1,300 tested, under 10 active | AID 1856; call rule not given here
VIM-2 FRET ctr: inhibits VIM-2 in FRET assay to exclude epi-absorbance artifacts; purified VIM-2, CCF2 FRET substrate hydrolysis; 1,300 compounds, 23% hits; shares compounds with VIM-2 inhibitor; inhibition, % at 5.6 µM;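 active = inhibition above the mean of all tested compounds plus 3 SD, cut at about 19% in these data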
TEM-1 counter: TEM-1 inhibition, counter-screen for VIM-2 inhibitors; inhibition, % at 5.6 µM; Purified TEM-1, nitrocefin hydrolysis, epi-absorbance fluorescence; 1,300 compounds, 3% hits; AID 1866; shares compounds with VIM-2 inhibitor;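 active = inhibition above that campaign's mean inhibition plus 3 SD, cut at about 0.46% in these data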
Target sequence (P62593 whole entry, looked up): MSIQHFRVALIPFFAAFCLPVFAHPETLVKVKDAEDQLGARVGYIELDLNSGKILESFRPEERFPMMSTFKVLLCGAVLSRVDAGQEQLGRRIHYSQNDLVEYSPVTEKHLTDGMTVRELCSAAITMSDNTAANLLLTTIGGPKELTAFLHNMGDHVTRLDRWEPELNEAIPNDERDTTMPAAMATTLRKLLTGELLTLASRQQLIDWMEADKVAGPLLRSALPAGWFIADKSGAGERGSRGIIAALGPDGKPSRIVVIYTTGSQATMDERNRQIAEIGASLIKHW
VIM-2 inh conf: confirmation of P. aeruginosa VIM-2 metallo-beta-lactamase inhibitors; shares compounds with VIM-2 inhibitor; purified VIM-2, nitrocefin hydrolysis, epi-absorbance; inhibition, % at 5.6 µM; 1,300 compounds, 96% hits;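 active = inhibition of the VIM-2 beta-lactamase enzyme above about 11% from the earlier first-round screen, limit read from the data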
Each line names hits and unclear results; the compound was inactive in the other large screens (follow-up assays come after a bar, where shown). The list is not random: actives were taken first. Their share in the collection is about 2.7%.

O=C(c1cnc2n(c1=O)CCS2)N1CCc2ccccc21	none
Cc1cc(NCCCN2CCOCC2)n2c(nc3ccccc32)c1C#N	VIM-2 inhibitor 40 | IMP-1 inh-2 inactive | VIM-2 FRET ctr inactive | TEM-1 counter inactive | VIM-2 inh conf 57
COc1ccccc1Nc1nnc(SCc2cc(=O)n3ccsc3n2)s1	VIM-2 inhibitor 13 | IMP-1 inh-2 inactive | VIM-2 FRET ctr inactive | TEM-1 counter 3.0 | VIM-2 inh conf 12
Cc1oc2c(C)c3oc(=O)c(CCC(=O)NCCCn4ccnc4)c(C)c3cc2c1C	VIM-2 inhibitor 24 | IMP-1 inh-2 inactive | VIM-2 FRET ctr inactive | TEM-1 counter inactive | VIM-2 inh conf 30
Cc1nn2c(-c3ccc(S(=O)(=O)N4CCN(C)CC4)o3)nnc2c2ccccc12	VIM-2 inhibitor 24.3 | IMP-1 inh-2 inactive | VIM-2 FRET ctr inactive | TEM-1 counter inactive | VIM-2 inh conf 34.4
CCOC(=O)c1sc(NC(=O)c2cc(-c3ccc(C)cc3)nc3ccccc23)c(C#N)c1C	none
CCOC(=O)C1CCN(C2=C(NS(=O)(=O)c3ccc(Br)cc3)C(=O)c3ccccc3C2=O)CC1	none
Cc1nc(-c2ccccc2)sc1C1(C)CC(c2ccc(OC(F)(F)F)cc2)=NO1 (configuration not stated)	none (no result: M18AAP inhibitor, VIM-2 inhibitor, IMP-1 inh-1)
Cc1ccc(/C=C2/Sc3ccccc3N(CC(=O)NCC3CCCO3)C2=O)cc1 (configuration not stated)	none
CCOC(=O)c1cc(-c2ccc(/C=N\n3cnnc3)o2)ccc1Cl	VIM-2 inhibitor 57.0 | IMP-1 inh-2 inactive | VIM-2 FRET ctr inactive | TEM-1 counter inactive | VIM-2 inh conf 77.8
CCN1CC(CN(C)Cc2cn(-c3cccc(C)c3)nc2-c2cccc(F)c2)CC1=O (configuration not stated)	none
Cc1ccc2c(c1)-c1c(cnn1CC(=O)NC(C)CCc1ccco1)CO2 (configuration not stated)	none
COc1ccc(OC)c(N=C(N)N=C(N)N)c1	none
CNC(=O)C1(CC(C)C)C=CCN1C(C)=O (configuration not stated)	none
CCN(CC)S(=O)(=O)c1ccc(C(=O)NCc2ccc3[nH]c4c(c3c2)CCCC4)cc1	VIM-2 inhibitor 14 | IMP-1 inh-2 inactive | VIM-2 FRET ctr 28 | TEM-1 counter inactive | VIM-2 inh conf 20
COc1ccc(OC)c(C2/C(=C(/O)c3ccc(C)cc3)C(=O)C(=O)N2Cc2ccco2)c1 (configuration not stated)	VIM-2 inhibitor 21 | IMP-1 inh-2 inactive | VIM-2 FRET ctr 56 | TEM-1 counter inactive | VIM-2 inh conf 45
COc1cc(OC)c(OC)cc1/C=N/NC(=O)CC1C(=O)NN=C1C (configuration not stated)	VIM-2 inhibitor 37 | IMP-1 inh-2 inactive | VIM-2 FRET ctr 66 | TEM-1 counter inactive | VIM-2 inh conf 55
CCOC(=O)CNC(=O)c1ccc(Br)s1	none
Cc1nonc1OCCCNc1ccc([N+](=O)[O-])cc1Cl	none
N=C1SCC(=O)N1/N=C/c1ccccc1	none
COc1ccc(OC)c(Nc2c3c(nc4ccccc24)CCC3)c1	VIM-2 inhibitor 12.7 | IMP-1 inh-2 inactive | VIM-2 FRET ctr inactive | TEM-1 counter inactive | VIM-2 inh conf 19.9
CCCCOC(=O)c1cc(-c2ccc(/C=N/n3cnnc3)o2)ccc1Cl	VIM-2 inhibitor 21.6 | IMP-1 inh-2 inactive | VIM-2 FRET ctr inactive | TEM-1 counter inactive | VIM-2 inh conf 54.0
C=CCn1c(-c2csc(-c3ccccc3)n2)n[nH]c1=S	none
COc1ccccc1-c1n[nH]c(=S)n1Cc1ccccc1	VIM-2 inhibitor 25 | IMP-1 inh-2 inactive | VIM-2 FRET ctr 52 | TEM-1 counter inactive | VIM-2 inh conf 34
CCN(CC)CCNc1cc(C)c(C#N)c2nc3ccccc3n12	VIM-2 inhibitor 22 | IMP-1 inh-2 inactive | VIM-2 FRET ctr inactive | TEM-1 counter inactive | VIM-2 inh conf 37
CN1CCN(S(=O)(=O)c2ccc(Cl)s2)CC1	none
COc1ccc(S(=O)(=O)N2CCC(C(=O)N[C@@H](C)C(=O)NCc3ccccc3OC)CC2)cc1	none
Cn1c(=O)c2sccc2n2c(CCCC(=O)N3CCN(c4ccccn4)CC3)nnc12	VIM-2 inhibitor 13 | IMP-1 inh-2 inactive | VIM-2 FRET ctr inactive | TEM-1 counter inactive | VIM-2 inh conf 20
O=C(CSc1nnc(NC(=O)c2cccc(F)c2)s1)NCc1ccco1	VIM-2 inhibitor 33 | IMP-1 inh-2 inactive | VIM-2 FRET ctr 54 | TEM-1 counter inactive | VIM-2 inh conf 39
